From ChEMBL document CHEMBL1151163, “New chromanone acids with antibacterial activity from Calophyllum brasiliense” (J Nat Prod, 2004)
Values after ≈ are worked out from the molar mass of the structure shown.

Legend:
[1] = system: Staphylococcus epidermidis; experiment: Antimicrobial activity against Staphylococcus epidermidis ATCC 12228 by doubling dilution method; assay type: functional
Procedure, shortened: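 Twofold serial (doubling) dilution susceptibility test following a previously published protocol, with chloramphenicol as the positive control.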

KB = experiment: Cytotoxicity against human KB cells; assay type: functional, cell-based
Procedure, shortened: (§1)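 Cytotoxicity followed previously published protocols. KB cells (HeLa-derived, ATCC CCL 17) used podophyllotoxin as the positive control. Jurkat T helper cells (ATCC TIB 152) used helenalin. Myosarcoma cells used aculeatin A.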

Jurkat = experiment: Cytotoxicity against human Jurkat T cells; assay type: functional, cell-based; procedure, shortened: as §1
[2] = Cytotoxicity against Myosarcoma cells; assay type: functional, cell-based; procedure, shortened: as §1

Compound | MIC [1] [µg/mL] | IC50 (KB) [µg/mL] | IC50 (Jurkat) [µg/mL] | IC50 [2] [µg/mL]
O=C(N[C@H](CO)[C@H](O)c1ccc([N+](=O)[O-])cc1)C(Cl)Cl [CHLORAMPHENICOL] | 4 (≈ 12.4 µM) | – | – | –
COc1cc([C@@H]2c3cc4c(cc3[C@H](O)[C@H]3COC(=O)[C@H]23)OCO4)cc(OC)c1OC [PODOFILOX] | – | 0.005 (≈ 0.0121 µM) | – | –
C=C(C)[C@@H]1C[C@@H](CC2(CC=C(C)C)C(=O)C3=C(O)[C@@H](C)[C@H](C)OC3=C(C(CC(=O)O)c3ccccc3)C2=O)C1(C)C (relative stereo) [ISOBRASILIENSOPHYLLIC ACID A] | 16 (≈ 28.5 µM) | > 20 | > 20 | > 20
CCCCCCCCCCCCC[C@@H]1C[C@@H](O)C[C@]2(CCC3(C=CC(=O)C=C3)O2)O1 [ACULEATIN A] | – | – | – | 0.3 (≈ 0.717 µM)
C=C(C)[C@@H]1C[C@@H](CC2(CC=C(C)C)C(=O)C(C(CC(=O)O)c3ccccc3)=C3O[C@@H](C)[C@@H](C)C(=O)C3=C2O)C1(C)C (relative stereo) [ISOBRASILIENSOPHYLLIC ACID B] | 16 (≈ 28.5 µM) | > 20 | > 20 | > 20
C=C(C)[C@@H]1C[C@@H](CC2(CC=C(C)C)C(=O)C(C(CC(=O)O)c3ccccc3)=C3O[C@H](C)[C@@H](C)C(=O)C3=C2O)C1(C)C (relative stereo) [BRASILIENSOPHYLLIC ACID B] | 16 (≈ 28.5 µM) | > 20 | > 20 | > 20
C=C(C)[C@@H]1C[C@@H](CC2(CC=C(C)C)C(=O)C3=C(O)[C@@H](C)[C@@H](C)OC3=C(C(CC(=O)O)c3ccccc3)C2=O)C1(C)C (relative stereo) [BRASILIENSOPHYLLIC ACID A] | 16 (≈ 28.5 µM) | > 20 | > 20 | > 20
C=C1C(=O)O[C@@H]2C[C@@H](C)[C@@H]3C=CC(=O)[C@@]3(C)[C@@H](O)[C@H]12 [HELENALIN] | – | – | 0.03 (≈ 0.114 µM) | –
